# Measured values from different studies.
# Target: Mitogen-activated protein kinase kinase kinase 5 (MAP3K5, Homo sapiens, UniProt Q99683)
# One construct used (Q99683 1-1374): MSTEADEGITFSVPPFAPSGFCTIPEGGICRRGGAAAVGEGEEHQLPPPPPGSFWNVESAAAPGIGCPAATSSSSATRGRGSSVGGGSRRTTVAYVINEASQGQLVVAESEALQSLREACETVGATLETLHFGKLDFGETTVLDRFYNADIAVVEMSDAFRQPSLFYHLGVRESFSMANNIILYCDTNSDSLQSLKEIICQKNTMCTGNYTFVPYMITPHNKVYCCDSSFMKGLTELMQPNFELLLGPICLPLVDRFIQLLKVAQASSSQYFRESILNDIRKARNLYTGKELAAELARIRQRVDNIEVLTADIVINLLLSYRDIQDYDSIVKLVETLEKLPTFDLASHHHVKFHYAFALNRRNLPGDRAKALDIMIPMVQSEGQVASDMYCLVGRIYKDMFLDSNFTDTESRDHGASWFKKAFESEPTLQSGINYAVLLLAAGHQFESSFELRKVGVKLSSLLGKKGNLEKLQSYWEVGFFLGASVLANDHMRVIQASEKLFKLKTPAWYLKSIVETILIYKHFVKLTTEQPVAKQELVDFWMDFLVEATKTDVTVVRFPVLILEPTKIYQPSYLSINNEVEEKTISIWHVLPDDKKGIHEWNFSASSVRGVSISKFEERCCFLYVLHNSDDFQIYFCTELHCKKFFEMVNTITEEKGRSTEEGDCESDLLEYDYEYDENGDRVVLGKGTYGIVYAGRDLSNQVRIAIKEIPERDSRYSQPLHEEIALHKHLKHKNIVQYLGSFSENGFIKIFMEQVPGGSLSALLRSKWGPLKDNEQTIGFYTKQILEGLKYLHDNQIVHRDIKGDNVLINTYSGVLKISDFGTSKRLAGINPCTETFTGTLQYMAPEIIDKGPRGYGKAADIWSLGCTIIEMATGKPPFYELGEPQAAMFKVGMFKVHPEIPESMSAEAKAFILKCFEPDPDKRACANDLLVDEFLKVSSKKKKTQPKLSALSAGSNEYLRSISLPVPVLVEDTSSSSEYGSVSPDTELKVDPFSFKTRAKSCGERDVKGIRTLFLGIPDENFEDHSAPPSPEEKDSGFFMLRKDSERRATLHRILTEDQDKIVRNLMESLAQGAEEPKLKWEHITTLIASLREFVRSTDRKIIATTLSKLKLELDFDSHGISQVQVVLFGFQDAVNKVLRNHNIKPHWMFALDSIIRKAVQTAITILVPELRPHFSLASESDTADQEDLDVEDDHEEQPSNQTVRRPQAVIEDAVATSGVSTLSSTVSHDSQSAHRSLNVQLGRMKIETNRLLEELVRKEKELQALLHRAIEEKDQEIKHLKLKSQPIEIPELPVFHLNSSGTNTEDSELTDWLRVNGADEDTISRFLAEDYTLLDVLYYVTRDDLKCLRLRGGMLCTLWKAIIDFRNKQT
Compound,effect on,mode,technique,concentration,quantity,value
COc1ccc2oc(-c3ccc4nc(N)oc4c3)c/c(=N\c3ccccc3NC(=O)CCN)c2c1,binding,,,1 µM,remaining binding,100%
CO[C@@H]1[C@H](N(C)C(=O)c2ccccc2)C[C@H]2O[C@]1(C)n1c3ccccc3c3c4c(c5c6ccccc6n2c5c31)C(=O)NC4,enzyme activity,inhibitor,,1 µM,inhibition,0%
CN1CCN(C(=O)c2ccc(NC(=O)Nc3ccc(N(C)c4ccnc(Nc5ccc(CS(C)(=O)=O)cc5)n4)cc3)cc2)CC1,binding,,,1 µM,remaining binding,100%
C#Cc1cc(-c2cc(Nc3nc(N[C@@H](C)c4ccc(F)cn4)ncc3Cl)n[nH]2)ccc1C=O,enzyme activity,inhibitor,,0.2 µM,inhibition,4.04%
Cc1cc(O)c(-c2ccc([C@@H](C)CN(C)C)cc2)c2c1[nH]c(=O)c1sccc12,enzyme activity,inhibitor,,0.1 µM,inhibition,-7.51%
C=CC(=O)N1CCC[C@@H](n2nc(-c3ccc(Oc4ccccc4)cc3)c3c(N)ncnc32)C1,enzyme activity,inhibitor,,1 µM,inhibition,10%
Cc1ccc(NC(=O)c2ccnc(C(F)(F)F)c2)cc1-c1cc(OCCO)nc(N2CCOCC2)c1,binding,,,1 µM,remaining binding,92%
CCCCC(=O)Nc1ccc(-c2ccc3ncn(CCC)c(=O)c3c2)cn1,binding,,competition with immobilised ligand,0.5 µM,remaining binding,91%
